Consider five molecules from ChEMBL document CHEMBL5137074 (J Med Chem, 2022).

Data set [1] deals with Cytochrome P450 2D6 (Homo sapiens, UniProt P10635). Briefly: Inhibition of CYP2D6 (unknown origin).
The target in data set [2] is Cytochrome P450 2C9 (Homo sapiens, UniProt P11712). Nature of the data set: Inhibition of CYP2C9 (unknown origin).
Data set [3] can be described thus: Apparent permeability across apical to basolateral side in human Caco-2 cells.
Data set [4] in a line: Metabolic stability in human hepatocytes assessed as intrinsic clearance measured per 10^6 cells.
A short description of data set [5]: Oral bioavailability in CD-1 mouse at 2.5 to 5 mg/kg measured upto 24 hrs by HPLC-LCMS analysis. It counts as ADME, organism-based. The following applies: in vivo, dose 2.5-5 mg/kg. The gist of the method:
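Female CD1 mice (20–30 g) dosed IV at 1 mg/kg as a solution. Oral dosing at 2.5 or 5 mg/kg as a suspension in 0.5% methyl cellulose. […] Non-compartmental analysis.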

The nature of data set [6]: Oral bioavailability in Cynomolgous monkey at 1 mg/kg measured upto 24 hrs by reversed phase LCMS analysis. To be noted: cynomolgus monkey, in vivo. It counts as ADME, organism-based, Macaca fascicularis.
Data set [7] deals with T1, Cytochrome P450 3A4 (Homo sapiens, UniProt P08684). Nature of the data set: Induction of CYP3A4 in human hepatocytes at 3 uM relative to rifampicin. In kind it is ADME, cell-based, Hepatocyte. The gist of the method:
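Single-donor human hepatocytes exposed at 3 μM. CYP3A4 induction expressed as % of the 10 μM rifampicin positive control.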

The target of data set [8] is Voltage-gated inwardly rectifying potassium channel KCNH2 (Homo sapiens, UniProt Q12809). Briefly: Inhibition of human ERG by patch-clamp assay. It counts as toxicity. For orientation: Patch clamp records ionic current or voltage across a cell membrane.
Voltage-gated inwardly rectifying potassium channel KCNH2, sequence (Q12809 whole entry): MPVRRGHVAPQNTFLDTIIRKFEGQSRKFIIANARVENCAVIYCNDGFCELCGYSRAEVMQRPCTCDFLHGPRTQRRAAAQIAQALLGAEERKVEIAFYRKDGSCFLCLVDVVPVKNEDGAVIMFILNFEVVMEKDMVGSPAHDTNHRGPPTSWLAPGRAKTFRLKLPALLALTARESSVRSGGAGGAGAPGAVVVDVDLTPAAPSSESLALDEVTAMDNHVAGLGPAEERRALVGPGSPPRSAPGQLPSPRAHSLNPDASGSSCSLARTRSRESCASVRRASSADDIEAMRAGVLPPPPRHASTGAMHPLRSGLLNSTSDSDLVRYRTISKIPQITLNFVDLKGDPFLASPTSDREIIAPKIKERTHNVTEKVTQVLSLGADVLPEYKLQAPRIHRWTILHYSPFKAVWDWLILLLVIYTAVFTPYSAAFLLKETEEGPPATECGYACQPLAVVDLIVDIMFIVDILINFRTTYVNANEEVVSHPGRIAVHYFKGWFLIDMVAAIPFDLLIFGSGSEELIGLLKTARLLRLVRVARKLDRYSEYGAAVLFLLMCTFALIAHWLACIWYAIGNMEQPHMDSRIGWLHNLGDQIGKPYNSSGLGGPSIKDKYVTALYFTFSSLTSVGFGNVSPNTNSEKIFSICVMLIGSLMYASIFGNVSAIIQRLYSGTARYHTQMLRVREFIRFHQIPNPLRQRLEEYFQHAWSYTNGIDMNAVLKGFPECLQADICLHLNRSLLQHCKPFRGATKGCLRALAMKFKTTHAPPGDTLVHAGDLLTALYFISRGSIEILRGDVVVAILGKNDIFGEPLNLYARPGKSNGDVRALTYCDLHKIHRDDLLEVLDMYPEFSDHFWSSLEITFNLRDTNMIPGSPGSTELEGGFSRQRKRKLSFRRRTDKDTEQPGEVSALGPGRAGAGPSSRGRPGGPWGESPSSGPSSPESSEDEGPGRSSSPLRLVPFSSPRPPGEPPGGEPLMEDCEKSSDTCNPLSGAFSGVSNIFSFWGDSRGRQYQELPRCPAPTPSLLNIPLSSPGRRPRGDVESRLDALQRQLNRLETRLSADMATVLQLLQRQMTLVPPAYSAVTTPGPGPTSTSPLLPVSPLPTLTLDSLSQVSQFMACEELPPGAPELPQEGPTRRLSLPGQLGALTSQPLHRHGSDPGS
Data set [9] concerns OVCAR-3. Nature of the data set: Antitumor activity against human OVCAR-3 cells xenografted in SCID/Beige mouse assessed as reduction in tumor growth measured upto 20 days by digital caliper method. To be noted: dose 15-300 ppm, time <= 21.0 day, DDE = dose-dependent effect, in the assay text read “upto 21 days” for “upto 20 days”. It counts as functional, cell-based. Summed up:
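Female SCID-beige mice (5–7 weeks) were implanted in the right flank with 5×10^6 OVCAR3 cells in 1:1 matrigel:media. At 100–150 mm3 they were randomised (n=8/group) and acclimatised to blank chow for 3–5 days. They then received drug-formulated chow at 15, 50 or 300 ppm for 21 days. Tumours were measured by caliper, with volume = 0.52×L×W2. TGI was calculated from group means at day 0 and the last day versus vehicle.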
A general note: A xenograft is tissue or cells of one species grown in another, often human tumour cells in immunodeficient mice.

Data set [10] can be described thus: Toxicity in SCID/Beige mouse xenografted with OVCAR-3 cells assessed as change in body weight at 300 ppm measured upto 21 days. In kind it is cell-based. The following applies: in vivo, 504 h, time < 21 day. The gist of the method:
(§1)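 OVCAR3 flank xenografts in female SCID-beige mice (n=8) given drug-formulated chow for 21 days after blank-chow acclimatization. Individual body weight change relative to day 0 = (BWlast−BWday0)/BWday0 ×100. Food consumption was also monitored as two-day mean chow intake.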

Data set [11] in a line: Toxicity in SCID/Beige mouse xenografted with OVCAR-3 cells assessed as reduction in food consumption at 15 to 300 ppm incorporated with chow diet measured upto 21 days. It counts as cell-based. To be noted: in vivo, po, 504 h, dose 15-300 ppm, time < 21 day. Summed up: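 The drug was dissolved in acetone and mixed into rodent meal at 300 ppm, then diluted with untreated feed to lower levels. Xenografted SCID-beige mice were acclimatised to blank chow, then fed 15, 50 or 300 ppm chow for 21 days. The two-day mean chow consumption was compared with mice on blank chow.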

Data set [12] is described as follows: Toxicity in SCID/Beige mouse xenografted with OVCAR-3 cells assessed as tolerated dose at 300 ppm measured upto 21 days. It counts as cell-based. To be noted: in vivo, 504 h, time < 21 day. The gist of the method:
as §1

The nature of data set [13]: Stability in SCID/Beige mouse plasma assessed as unbound compound at 50 to 300 ppm simulated dose incorporated with chow diet measured on 22 day. It counts as ADME. To be noted: in vivo, po, dose 50-300 ppm. Summed up:
(§2)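 OVCAR3-bearing SCID-beige mice were fed drug-formulated chow. Whole blood was sampled at 6:30am and 4:30pm on days 2, 5 and 22 and quantified by LC-MS/MS. Blood levels were converted to free plasma levels using blood/plasma ratio 1.2 and CD-1 plasma fu 0.185. […] Time over EC90 was referenced to the tumour pCDK1(Thr14) EC90.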

Data set [14] in a line: Unbound Cmax in SCID/Beige mouse xenografted with OVCAR-3 cells at 50 ppm incorporated with chow diet. To be noted: po. In kind it is ADME. The gist of the method: as §2
Data set [15] relates to OVCAR-3. Nature of the data set: Antitumor activity against human OVCAR-3 cells xenografted in SCID/Beige mouse assessed as time over EC90 concentration at 15 ppm incorporated with chow diet. In kind it is functional. Summed up: as §2
A short description of data set [16]: In vivo inhibition of PKMYT1 in SCID/Beige mouse xenografted with human OVCAR-3 cells assessed as inhibition of CDK1 phosphorylation measured upto 10 hrs post oral dose by ELISA method. In kind it is functional. Summed up: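 OVCAR3 tumours were collected 2, 6 and 10 h after oral BID dosing (n=4/group/time point). They were homogenised in Tris lysis buffer with protease and phosphatase inhibitors. pCDK1(Thr14) was measured by sandwich ELISA with an anti-CDK1 capture antibody, an anti-CDK1-pT14 detector and an anti-rabbit HRP secondary, read at 450 nm. Signal was expressed relative to vehicle, and the free-plasma EC50 was derived by non-linear dose-response fitting.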

For data set [17] the following is noted: rat, in vivo, po, 5 mg/kg, 24 h.
Data set [18] deals with T2, Ephrin type-B receptor 3 (Homo sapiens, UniProt P54753).
T2 sequence (P54753 whole entry): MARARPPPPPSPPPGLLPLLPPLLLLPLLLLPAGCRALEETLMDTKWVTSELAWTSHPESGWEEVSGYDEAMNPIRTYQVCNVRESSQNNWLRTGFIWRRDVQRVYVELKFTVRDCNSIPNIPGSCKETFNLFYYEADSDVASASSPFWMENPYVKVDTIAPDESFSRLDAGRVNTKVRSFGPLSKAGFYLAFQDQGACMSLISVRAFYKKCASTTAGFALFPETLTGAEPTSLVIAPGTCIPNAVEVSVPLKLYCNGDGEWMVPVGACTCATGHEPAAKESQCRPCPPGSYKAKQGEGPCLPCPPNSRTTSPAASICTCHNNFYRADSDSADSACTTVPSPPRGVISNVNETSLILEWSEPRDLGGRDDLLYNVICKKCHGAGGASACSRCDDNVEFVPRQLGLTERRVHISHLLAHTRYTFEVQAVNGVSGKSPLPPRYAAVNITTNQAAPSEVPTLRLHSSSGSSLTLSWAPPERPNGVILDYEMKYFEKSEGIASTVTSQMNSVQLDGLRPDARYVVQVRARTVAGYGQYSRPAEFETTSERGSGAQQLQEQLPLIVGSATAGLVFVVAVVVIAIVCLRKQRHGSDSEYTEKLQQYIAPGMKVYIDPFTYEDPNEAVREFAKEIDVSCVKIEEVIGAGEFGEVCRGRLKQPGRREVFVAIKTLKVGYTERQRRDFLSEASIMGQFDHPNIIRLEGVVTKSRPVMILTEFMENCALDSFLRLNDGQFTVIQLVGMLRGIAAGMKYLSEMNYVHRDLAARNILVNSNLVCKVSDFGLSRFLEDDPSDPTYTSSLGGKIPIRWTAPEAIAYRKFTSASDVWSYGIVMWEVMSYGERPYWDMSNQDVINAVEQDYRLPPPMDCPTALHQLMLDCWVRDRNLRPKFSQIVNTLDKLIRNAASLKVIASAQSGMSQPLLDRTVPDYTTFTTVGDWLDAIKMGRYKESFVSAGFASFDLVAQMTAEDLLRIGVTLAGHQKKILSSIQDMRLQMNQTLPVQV
Nature of the data set: Inhibition of full length Nano-luc fused EPHB3 in human HEK-293T cells incubated for 2 hrs by cell based NanoBRET target engagement assay. Summed up: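 HEK293T cells transiently transfected with the NanoLuc–kinase fusion vector plus carrier DNA and left overnight at 37 °C/5% CO2. Cells were resuspended in phenol red-free Opti-MEM at 17000 cells/well with the tracer. They were then exposed to compound for 2 h at 37 °C, and substrate/inhibitor mix was added. Acceptor (610 nm) and donor (450 nm) emissions were read.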

The target of data set [19] is Wee1-like protein kinase (Homo sapiens, UniProt P30291). Briefly: Inhibition of WEE1 (unknown origin).
Wee1-like protein kinase, sequence (P30291 whole entry): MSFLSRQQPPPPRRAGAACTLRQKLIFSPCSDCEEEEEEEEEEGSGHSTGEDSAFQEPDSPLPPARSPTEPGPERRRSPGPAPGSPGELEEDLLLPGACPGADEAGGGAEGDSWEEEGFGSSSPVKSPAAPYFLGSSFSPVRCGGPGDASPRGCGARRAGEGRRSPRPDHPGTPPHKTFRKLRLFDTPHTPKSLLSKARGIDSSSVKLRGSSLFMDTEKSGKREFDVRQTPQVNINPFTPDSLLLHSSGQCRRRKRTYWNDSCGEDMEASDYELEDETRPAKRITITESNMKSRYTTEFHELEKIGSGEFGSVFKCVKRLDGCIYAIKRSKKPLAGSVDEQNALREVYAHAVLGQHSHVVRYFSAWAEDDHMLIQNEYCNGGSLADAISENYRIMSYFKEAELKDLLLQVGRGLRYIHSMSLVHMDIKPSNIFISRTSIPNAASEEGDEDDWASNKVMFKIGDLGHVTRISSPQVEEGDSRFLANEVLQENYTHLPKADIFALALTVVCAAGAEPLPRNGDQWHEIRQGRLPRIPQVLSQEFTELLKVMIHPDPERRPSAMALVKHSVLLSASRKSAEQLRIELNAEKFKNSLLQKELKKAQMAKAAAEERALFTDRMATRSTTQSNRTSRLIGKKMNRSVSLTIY
Data set [20] concerns the target T1, Cytochrome P450 3A4. Briefly: Inhibition of CYP3A4 (unknown origin).
Data set [21] is described as follows: Plasma protein binding in rat at 1 uM.
Data set [22] can be described thus: Plasma protein binding in human at 1 uM. It counts as ADME, cell-free. The gist of the method: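 Plasma protein binding measured at 1 μM compound in human plasma, with rat plasma run alongside.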
Data set [23] can be described thus: Oral bioavailability in Beagle dog at 1 mg/kg measured upto 24 hrs by reversed phase LCMS analysis. In kind it is ADME, organism-based, Canis lupus familiaris. To be noted: in vivo.
For data set [24] the following is noted: rat, in vivo, iv, 1 mg/kg, 24 h.

T1 sequence (P08684 whole entry): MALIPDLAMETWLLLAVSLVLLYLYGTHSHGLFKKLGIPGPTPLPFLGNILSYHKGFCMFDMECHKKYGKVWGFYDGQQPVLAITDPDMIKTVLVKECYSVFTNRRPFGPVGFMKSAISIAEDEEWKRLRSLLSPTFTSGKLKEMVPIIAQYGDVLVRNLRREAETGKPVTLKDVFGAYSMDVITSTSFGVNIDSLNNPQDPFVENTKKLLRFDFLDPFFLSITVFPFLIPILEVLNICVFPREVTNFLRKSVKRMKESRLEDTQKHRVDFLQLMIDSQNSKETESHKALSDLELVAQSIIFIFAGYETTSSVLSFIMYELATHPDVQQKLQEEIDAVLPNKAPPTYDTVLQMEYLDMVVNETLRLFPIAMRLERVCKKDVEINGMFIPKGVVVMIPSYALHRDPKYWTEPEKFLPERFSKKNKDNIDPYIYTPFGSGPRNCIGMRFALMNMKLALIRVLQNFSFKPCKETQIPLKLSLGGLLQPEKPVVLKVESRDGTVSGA
Cytochrome P450 2C9, sequence (P11712 whole entry): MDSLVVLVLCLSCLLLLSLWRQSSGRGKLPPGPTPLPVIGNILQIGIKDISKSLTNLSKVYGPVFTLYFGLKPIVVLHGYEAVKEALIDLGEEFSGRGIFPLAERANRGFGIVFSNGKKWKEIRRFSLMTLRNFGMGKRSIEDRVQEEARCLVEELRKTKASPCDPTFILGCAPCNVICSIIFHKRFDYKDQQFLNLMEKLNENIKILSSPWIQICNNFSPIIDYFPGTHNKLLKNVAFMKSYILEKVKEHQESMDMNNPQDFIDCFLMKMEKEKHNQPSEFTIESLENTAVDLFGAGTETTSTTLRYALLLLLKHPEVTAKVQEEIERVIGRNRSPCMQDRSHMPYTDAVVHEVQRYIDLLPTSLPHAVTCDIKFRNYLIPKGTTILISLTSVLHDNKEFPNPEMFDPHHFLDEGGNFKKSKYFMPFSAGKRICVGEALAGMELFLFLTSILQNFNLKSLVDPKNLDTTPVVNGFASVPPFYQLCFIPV
Cytochrome P450 2D6, sequence (P10635 whole entry): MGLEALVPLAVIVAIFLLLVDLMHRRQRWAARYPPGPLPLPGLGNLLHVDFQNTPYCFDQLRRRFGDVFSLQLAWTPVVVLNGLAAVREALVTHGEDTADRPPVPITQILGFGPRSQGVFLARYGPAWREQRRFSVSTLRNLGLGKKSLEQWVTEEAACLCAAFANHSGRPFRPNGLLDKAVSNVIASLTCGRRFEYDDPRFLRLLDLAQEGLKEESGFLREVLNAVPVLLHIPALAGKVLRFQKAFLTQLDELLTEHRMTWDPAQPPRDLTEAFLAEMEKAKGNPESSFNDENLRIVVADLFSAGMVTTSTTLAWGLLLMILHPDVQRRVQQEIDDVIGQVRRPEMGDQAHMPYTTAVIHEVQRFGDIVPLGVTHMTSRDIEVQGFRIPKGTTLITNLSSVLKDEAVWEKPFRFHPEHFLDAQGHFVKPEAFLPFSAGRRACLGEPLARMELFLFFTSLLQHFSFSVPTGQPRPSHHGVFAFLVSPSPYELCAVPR

By IC50 is commonly meant the point on the concentration scale where inhibition reaches its midpoint. What is called EC50 is the midpoint of the concentration-response curve. The EC90 is the point of the concentration-response curve where the effect stands at 90%. For `Cc1cc2c(C(N)=O)c(N)n(-c3c(C)ccc(O)c3C)c2nc1C` [LUNRESERTIB], the figures for the IC50 in data set [1], in [2] and in data set [8] were over 30000 nM, over 30000 nM and over 100000 nM, respectively. In addition, the Papp in [3] is listed as 15.2 10^-6 cm/s. Further, the CLH in data set [4] amounted to 3.2 µL/min. The F in data set [5] is reported as 37%; in data set [6], 29%; in [17] (Sprague-Dawley), 48%. Further, the Activity in data set [7] is 12.5%; in data set [9] it was “Dde”; in [10] it was “Non-Toxic”; in [11], “Non-Toxic”; in data set [12] it was “Non-Toxic”. Moreover, the Stability result in data set [13] is on record as “Stable”. The molecule further returned a fCmax in [14] of 15.5 nM. The Time in data set [15] is 0 h. The EC50 in data set [16] (Homo sapiens, OVCAR-3, 10 h) turned out to be 0.2 nM. For the same molecule, the EC90 in data set [16] (route po, time <= 10 hrs) is recorded as 11 nM.

`Cc1ccc(O)cc1-n1c(N)c(C(N)=O)c2cc3ccccc3nc21` showed an IC50 in data set [18] of 7 nM.

As to `Cc1ccc(O)c(Cl)c1-n1c(N)c(C(N)=O)c2nc3ccccc3nc21`, the half-maximal inhibitory concentration (IC50) turned out to be 940 nM in data set [19] and 7 nM in data set [18].

The hepatocyte CLint is the rate of metabolic loss divided by the concentration. On to `Cc1ccc(O)c(C)c1-n1c(N)c(C(N)=O)c2cc(Cl)cnc21`, for which the IC50 in data set [1] is over 30000 nM; in data set [2] it was 26000 nM; in data set [20], over 30000 nM. In data set [3], the Papp is recorded as 18.3 10^-6 cm/s. Besides, the PPB in data set [21] turned out to be 88.1%; in data set [22], 89.6%. Further, in data set [4], the hepatocyte CLint came out at 4.5 µL/min/1e6 cells. Moreover, the F is 21% in data set [5], 33% in [23], 32% in [6] and 37% in data set [17]. Further, in [7], the Activity is on record as 26.7%. In addition, the CL free in data set [24] amounted to 215 mL/min/kg.

Turning to `Cc1ccc(O)cc1-n1c(N)c(C(N)=O)c2nc3ccccc3nc21`, the IC50 was found to be 3700 nM in data set [19] and 7 nM in [18].
